Data on 15 compounds can be found in ChEMBL document CHEMBL1145119, “Esters, retroesters, and a retroamide of palmitic acid: pool for the first selective inhibitors of N-palmitoylethanolamine-selective acid amidase” (J Med Chem, 2003).

Structures are written as SMILES.

Test [1] concerns the target Cannabinoid receptor 2 (Homo sapiens) (UniProt P34972). The test can be described thus: Binding affinity against human CB2 receptor by using CHO-hCB2 transfected cell membrane [3H]WIN-55212-2 as radioligand at 10 uM. The procedure, abridged:
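Membranes from CHO cells transfected with human CB2 were incubated with 1 nM [3H]-WIN55,212-2 and test compound at 10 μM. Nonspecific binding was defined with 10 μM HU-210. The value is percent inhibition of specific radioligand binding.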

The target in test [2] is Cannabinoid receptor 1 (Homo sapiens) (UniProt P21554). The test can be described thus: Binding affinity against human Cannabinoid receptor 1 using CHO-hCB1 transfected cell membrane and [3H]CP-55940 as radioligand at 10 uM. The method, boiled down:
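Membranes from CHO cells transfected with human CB1 were incubated with 1 nM [3H]-CP55,940 and test compound at 10 μM. Nonspecific binding was defined with 10 μM HU-210. The value is percent inhibition of specific radioligand binding.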

Test [3] has as its target T1, Fatty-acid amide hydrolase 1 (Rattus norvegicus) (UniProt P97612).
T1 sequence (whole entry): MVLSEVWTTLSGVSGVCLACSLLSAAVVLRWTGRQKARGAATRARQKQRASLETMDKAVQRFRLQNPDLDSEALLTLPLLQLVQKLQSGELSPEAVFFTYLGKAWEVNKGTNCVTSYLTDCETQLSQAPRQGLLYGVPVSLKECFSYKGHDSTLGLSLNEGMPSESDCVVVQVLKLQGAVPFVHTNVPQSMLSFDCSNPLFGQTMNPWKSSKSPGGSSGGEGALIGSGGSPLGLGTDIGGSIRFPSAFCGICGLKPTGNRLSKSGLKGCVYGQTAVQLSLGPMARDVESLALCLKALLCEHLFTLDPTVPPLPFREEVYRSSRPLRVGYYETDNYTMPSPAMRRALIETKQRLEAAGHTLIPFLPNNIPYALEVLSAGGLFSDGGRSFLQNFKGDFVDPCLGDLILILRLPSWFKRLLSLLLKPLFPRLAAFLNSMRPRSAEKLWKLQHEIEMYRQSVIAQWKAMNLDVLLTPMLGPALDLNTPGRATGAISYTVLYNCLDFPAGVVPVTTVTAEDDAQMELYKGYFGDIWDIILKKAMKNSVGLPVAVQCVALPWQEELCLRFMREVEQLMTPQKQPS
Description: Inhibition of fatty acid amide hydrolase (FAAH) from rat brain homogenates at 10 uM. The format is tissue-based. The method, boiled down: (§1)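 Hydrolysis of [3H]-anandamide by rat brain homogenate was measured at assay pH 7.6. Compound was mostly tested over 0.5–100 μM, and percent inhibition is given at 10 and 100 μM. A value below 0 means activity remaining exceeded 100%.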

In test [4] the target is T1, Fatty-acid amide hydrolase 1 (Rattus norvegicus). The test can be described thus: Inhibition of fatty acid amide hydrolase (FAAH) from rat brain homogenates at 100 uM. The format is tissue-based. The procedure, abridged: as §1
The target of test [5] is N-acylethanolamine-hydrolyzing acid amidase (Rattus norvegicus) (UniProt Q5KTC7). The test can be described thus: Inhibition of N-palmitoylethanolamine-selective acid amidase (NPAA) from rat lung homogenates at 100 uM.
N-acylethanolamine-hydrolyzing acid amidase (Rattus norvegicus), sequence (Q5KTC7 whole entry, looked up): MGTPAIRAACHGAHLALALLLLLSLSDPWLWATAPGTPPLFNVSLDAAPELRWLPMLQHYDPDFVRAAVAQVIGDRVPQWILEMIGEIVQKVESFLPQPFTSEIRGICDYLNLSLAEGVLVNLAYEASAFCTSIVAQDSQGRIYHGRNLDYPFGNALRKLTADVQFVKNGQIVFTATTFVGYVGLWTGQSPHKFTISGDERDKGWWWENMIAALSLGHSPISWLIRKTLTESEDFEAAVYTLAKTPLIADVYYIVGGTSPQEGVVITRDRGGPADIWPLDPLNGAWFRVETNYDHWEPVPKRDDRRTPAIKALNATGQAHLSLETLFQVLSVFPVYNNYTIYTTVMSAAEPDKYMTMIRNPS
For test [6], the species on record is Rattus norvegicus. The test can be described thus: Compound was tested for the inhibition of N-palmitoylethanolamine-selective acid amidase (NPAA) from rat lung homogenates at 100 uM. The procedure, abridged: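 Enzyme (12 μg protein) was solubilized from the 12 000 × g pellet of rat lung homogenate. It was incubated with 100 μM [14C]-N-palmitoylethanolamine (10 000 cpm) and 100 μM compound for 30 min at 37 °C. Buffer was 50 mM citrate–sodium phosphate, pH 5.0, with 3 mM DTT and 0.1% Triton X-100. Radioactivity was read by imaging scan. The value is percent inhibition.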

In test [7] the target is T1, Fatty-acid amide hydrolase 1 (Rattus norvegicus). The test can be described thus: Compound was tested for the inhibition of fatty acid amide hydrolase from rat brain homogenates at 10 uM in buffer B of pH 9 by using 100 uM [3H]ethanolamine-labeled anandamide as substrate. The format is tissue-based.
Test [8] shares this target. The test can be described thus: Compound was tested for the inhibition of fatty acid amide hydrolase from rat brain homogenates at 10 uM in buffer A of pH 6 by using 10 uM [3H]ethanolamine-labeled anandamide as substrate. The method, boiled down: (§2)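 The rat brain homogenate FAAH assay used 10 μM [3H]-ethanolamine-labeled anandamide as substrate. Protein was 10 μg per assay at pH 6 and 3 μg at pH 9. Buffer A was 10 mM Tris-HCl and 1 mM EDTA with fatty acid-free BSA. Buffer B was 125 mM Tris, 1 mM EDTA, 0.2% glycerol, 0.02% Triton X-100 and 0.4 mM HEPES, without BSA. pH was adjusted with NaOH or HCl. Compounds were tested at 10, 30 and 100 μM. The value is percent inhibition.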

Test [9] shares this target. Description: Compound was tested for the inhibition of fatty acid amide hydrolase from rat brain homogenates at 10 uM in buffer A of pH 6 by using 100 uM [3H]ethanolamine-labeled anandamide as substrate. The format is tissue-based.
Test [10] has the same target. The test can be described thus: Compound was tested for the inhibition of fatty acid amide hydrolase from rat brain homogenates at 10 uM in buffer A of pH 6 by using 30 uM [3H]ethanolamine-labeled anandamide as substrate. The format is tissue-based.
For test [11] the target is unchanged. The test can be described thus: Compound was tested for the inhibition of fatty acid amide hydrolase from rat brain homogenates at 10 uM in buffer A of pH 9 by using 10 uM [3H]ethanolamine-labeled anandamide as substrate. The format is tissue-based. The procedure, abridged: as §2
Test [12] has the same target. The test can be described thus: Compound was tested for the inhibition of fatty acid amide hydrolase from rat brain homogenates at 10 uM in buffer A of pH 9 by using 100 uM [3H]ethanolamine-labeled anandamide as substrate. The format is tissue-based.
Test [13] shares this target. The test can be described thus: Compound was tested for the inhibition of fatty acid amide hydrolase from rat brain homogenates at 10 uM in buffer A of pH 9 by using 30 uM [3H]ethanolamine-labeled anandamide as substrate. The format is tissue-based.
For test [14] the target is unchanged. The test can be described thus: Compound was tested for the inhibition of fatty acid amide hydrolase from rat brain homogenates at 10 uM in buffer B of pH 6 by using 10 uM [3H]ethanolamine-labeled anandamide as substrate. The format is tissue-based. The procedure, abridged:
as §2

For test [15] the target is unchanged. Description: Compound was tested for the inhibition of fatty acid amide hydrolase from rat brain homogenates at 10 uM in buffer B of pH 6 by using 100 uM [3H]ethanolamine-labeled anandamide as substrate. The format is tissue-based.
Test [16] relates to RBL-2H3. The test can be described thus: Compound was tested for the inhibition of [3H]anandamide Uptake in RBL-2H3 cells at 100 uM. The format is functional. The conditions noted are these: Rattus norvegicus. The method, boiled down:
(§3)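 RBL-2H3 cells (passage 38) were preincubated with compound (10, 30 or 100 μM). They were then exposed to 2 μM [3H]-arachidonoyl-labeled anandamide for 8 min. Uptake was taken as accumulation in cell wells minus parallel cell-free wells. 200 μM AM404 served as positive control in every assay. The value is percent inhibition of uptake.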

In test [17] the test system is RBL-2H3. Description: Compound was tested for the inhibition of [3H]anandamide Uptake in RBL-2H3 cells at 30 uM. The conditions noted are these: Rattus norvegicus. The format is functional. The method, boiled down:
as §3

The subject of test [18] is RBL-2H3. The test can be described thus: Compound was tested for the inhibition of [3H]anandamide Uptake in RBL-2H3 cells at 10 uM. The format is functional. The conditions noted are these: Rattus norvegicus. The procedure, abridged:
as §3

The target of test [19] is T1, Fatty-acid amide hydrolase 1 (Rattus norvegicus). Description: Compound was tested for the inhibition of fatty acid amide hydrolase from rat brain homogenates at 10 uM in buffer B of pH 9 by using 10 uM [3H]ethanolamine-labeled anandamide as substrate. The format is tissue-based. The procedure, abridged: as §2

Cannabinoid receptor 2 (Homo sapiens), sequence (P34972 whole entry): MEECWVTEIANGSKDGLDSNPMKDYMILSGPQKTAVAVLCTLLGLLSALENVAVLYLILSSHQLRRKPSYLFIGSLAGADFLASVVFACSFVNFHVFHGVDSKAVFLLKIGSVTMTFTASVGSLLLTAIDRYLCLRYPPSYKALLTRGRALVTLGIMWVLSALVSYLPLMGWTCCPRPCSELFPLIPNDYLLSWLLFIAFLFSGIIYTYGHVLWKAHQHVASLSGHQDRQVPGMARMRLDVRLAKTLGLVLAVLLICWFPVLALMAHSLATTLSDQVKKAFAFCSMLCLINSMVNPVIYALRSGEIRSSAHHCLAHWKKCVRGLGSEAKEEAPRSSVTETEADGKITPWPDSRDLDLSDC
Cannabinoid receptor 1 (Homo sapiens), sequence (P21554 whole entry): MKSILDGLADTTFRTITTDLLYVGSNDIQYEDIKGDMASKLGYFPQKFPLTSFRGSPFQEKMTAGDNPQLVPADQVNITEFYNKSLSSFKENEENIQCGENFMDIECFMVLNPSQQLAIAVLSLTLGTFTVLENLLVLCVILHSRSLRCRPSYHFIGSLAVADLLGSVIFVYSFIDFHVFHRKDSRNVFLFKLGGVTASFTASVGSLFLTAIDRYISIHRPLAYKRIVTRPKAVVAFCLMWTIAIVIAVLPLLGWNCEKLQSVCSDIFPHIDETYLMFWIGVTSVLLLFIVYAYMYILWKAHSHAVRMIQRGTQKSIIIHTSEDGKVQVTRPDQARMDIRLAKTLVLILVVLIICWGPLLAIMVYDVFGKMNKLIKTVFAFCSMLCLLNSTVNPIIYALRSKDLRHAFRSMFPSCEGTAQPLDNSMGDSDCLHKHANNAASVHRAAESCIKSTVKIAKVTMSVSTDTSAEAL

For `CCCCCCCCCCCCCCCC(=O)NC(C)C`, the inhibition (as a rule, the drop in the measured response relative to a control, in per cent) was 12% in test [1]; 25% in test [2]; 30% in test [3]; 52% in test [4]; 25% in [5].

As to `CCCCCCCCCCCCCCCC(=O)OC`, the inhibition is 14% in [1]; 11% in test [2]; 18% in [3]; 69% in test [4]; 64% in [6].

`C=CCOC(=O)CCCCCCCCCCCCCCC`: the inhibition was determined as 1% in test [1]; 2% in [2]; 16% in test [3]; 36% in test [4]; 48% in [5].

`CCCCCCCCCCCCCCCC(=O)NCCO`: the inhibition was 14% in [1]; 24% in test [2]; 49% in [3]; 68% in test [4]; 34% in test [5].

With `CCCCCCCCCCCCCCCC(=O)OCCCl`, the inhibition in [1] was determined as 6%; in test [2], 14%; in test [3], 27%; in test [4], 45%; in [5] it was 55%.

As for `CCCCCCCCCCCCCCCC(=O)OC(C)(C)C`, the inhibition was 14% in [1]; 14% in [2]; below 0% in test [3]; below 0% in [4]; 23% in test [5].

On to `CCCCCCCCCCCCCCCCOC(=O)CC` [HEXADECYLPROPIONATE], for which the inhibition is 2% in [1]; 12% in test [2]; below 0% in [3]; below 0% in [7]; below 0% in test [4]; 2% in [8]. The inhibition was below 0% in [9]; below 0% in test [10]; 26% in test [11]; 4% in test [12]; 21% in [13]; 5% in test [14]. The inhibition is below 0% in test [15], below 0% in test [19] and 71% in test [5]. Also, in test [16], 100 µM produced 15% inhibition. Further, the inhibition at 30 µM in test [17] worked out at 12%. In test [18], this compound gave an inhibition at 10 µM of 11%.

For the compound `CCCCCCCCCCCCCCCC(=O)OCc1ccccc1`, the inhibition in test [1] amounted to 5%; in test [2], 5%; in test [3] it was 6%; in [4], 24%; in test [5], 50%.

Regarding `CCCCCCCCCCCCCCCC(=O)NC`, the inhibition in test [1] is 8%; in test [2], 3%; in test [3], 35%; in [4], 68%; in test [5], 30%.

Consider `CCCCCCCCCCCCCCCCOC(C)=O`, for which the inhibition in [1] was 9%; in test [2] it was 10%; in [3], below 0%; in test [4], below 0%; in [5], 68%.

For the compound `CCCCCCCCCCCCCCCC(=O)OC(C)C`, the inhibition in test [1] was 0.5%; in test [2] it was 8%; in test [3], below 0%; in test [4] it was below 0%; in test [5], 44%.

`CCCCCCCCCCCCCCCC(=O)NC1CCCCC1`: the inhibition in test [1] is 8%; in test [2] it was 34%; in test [3] it was 8%; in test [4] it was 11%; in test [5], 23%.

As for `CCCCCCCCCCCCCCCC(=O)OC1CCCCC1` [CYCLOHEXYL PALMITATE], the inhibition in test [1] is 6%; in [2], 14%; in test [3] it was 6%; in test [7] it was 46%; in [4], 36%; in test [8], 8%. In addition, the inhibition in [9] came out at 37%; in [10] it was 2%; in test [11], 5%; in test [12], 12%; in test [13], 17%; in [14], 20%. In addition, the inhibition came to 51% in test [15], 12% in test [19] and 84% in test [5]. For the same compound, 100 µM produced 29% inhibition in [16]. This compound also yielded an inhibition at 30 µM in test [17] of 16%. Besides, the inhibition at 10 µM in test [18] stood at 5%.

For the compound `CCCCCCCCCCCCCCCC(=O)OCCBr`, the inhibition came to 2% in [1]; 2% in [2]; 19% in test [3]; 31% in test [4]; 45% in [5].

On to `CCCCCCCCCCCCCCCNC(=O)CCO`, for which the inhibition in test [1] is 3%; in test [2] it was 4%; in [3] it was below 0%; in test [7], below 0%; in [4], 8%; in test [8] it was 8%. The inhibition in test [9] was determined as 2%; in test [11], 20%; in test [12] it was 7%; in test [13], 5%; in test [14], 11%; in [15], 16%. The inhibition in test [19] stood at 6%; in test [5] it was 77%. In test [16], this compound registered an inhibition at 100 µM of 28%. For the same compound, in test [17], the inhibition at 30 µM was 13%. This compound also registered an inhibition at 10 µM in test [18] of 8%.
